Legend:
Clostridioides difficile [1] = experiment: Antibacterial activity against Clostridium difficile NSW132 RT027 incubated for 48 hrs by CLSI method; assay type: functional; conditions: NSW132 RT027, 48 h
Method in brief: (§1)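 Broth microdilution per CLSI anaerobe method in pre-reduced (2-4 h) Brucella broth with haemin and vitamin K, 35 °C anaerobically for 48 h. Compounds from 5 mg/mL DMSO stocks, twofold dilutions in water mixed with double-strength broth; final 0.25–128 μg/mL. […] Triplicate; modal MIC read visually as lowest concentration inhibiting growth.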

Escherichia coli [2] = experiment: Antibacterial activity against Escherichia coli ATCC 25922 incubated for 18 hrs by CLSI method; assay type: functional; conditions: ATCC 25922, 18 h
Method in brief: (§2)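 Screen run by CO-ADD: mid-log cultures in cation-adjusted MHB, 5 × 10^5 CFU/mL, compounds at up to 32 μg/mL in 1:2 serial dilutions (8 steps), final DMSO ≤0.5%, duplicate. 37 °C for 18 h without shaking; OD600 read against media-only and untreated-bacteria references. MIC = lowest concentration giving ≥80% inhibition; colistin standard.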

Klebsiella pneumoniae = experiment: Antibacterial activity against Klebsiella pneumoniae 700603 incubated for 18 hrs by CLSI method; assay type: functional; conditions: Klebsiella pneumoniae, 700603, 18 h; method in brief: as §2
Clostridioides difficile [3] = experiment: Antibacterial activity against Clostridium difficile ATCC 700057 incubated for 48 hrs by CLSI method; assay type: functional; conditions: ATCC 700057, 48 h; method in brief: as §1
Pseudomonas aeruginosa = experiment: Antimicrobial activity against Pseudomonas aeruginosa ATCC 27853 incubated for 18 hrs by CLSI method; assay type: functional; conditions: ATCC 27853, 18 h; method in brief: as §2
Staphylococcus aureus [4] = experiment: Antimicrobial activity against Staphylococcus aureus ATCC 43300 incubated for 18 hrs by CLSI method; assay type: functional; conditions: ATCC 43300, 18 h
Streptococcus pneumoniae [5] = experiment: Antibacterial activity against Streptococcus pneumoniae ATCC 49619 incubated for 24 hrs by CLSI method; assay type: functional; conditions: ATCC 49619, 24 h
Method in brief: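 CLSI broth microdilution in MHB with 2.5% lysed horse blood, 5% CO2, 35 °C, 24 h. Compounds from 5 mg/mL DMSO stocks diluted in water plus double-strength broth; final 0.25–128 μg/mL. […] Triplicate; modal MIC read visually as lowest growth-inhibiting concentration.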

[6] = Haemolytic activity in sheep erythrocytes at 50 ug/ml incubated for 2 hrs under shaking condition relative to control; assay type: ADME, cell-based, Ovis aries, Erythrocyte; conditions: read-out: Activity
Method in brief: (§3)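 Compounds in PBS mixed with washed sheep erythrocytes (2% final) at 5 or 50 μg/mL, rocked 2 h at 37 °C, centrifuged; supernatant absorbance at 540 nm. PBS-only value subtracted, then expressed relative to water lysis (100%). Triplicate, means reported.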

Staphylococcus aureus [7] = experiment: Antimicrobial activity against Staphylococcus aureus ATCC 29213 incubated for 24 hrs by CLSI method; assay type: functional; conditions: ATCC 29213, 24 h
Method in brief: (§4)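 Broth microdilution per CLSI aerobic guidance in Mueller Hinton broth, ambient air, 35 °C for 24 h. DMSO stocks were diluted in water, then serially diluted with double-strength broth inoculum added, for final 0.25–128 μg/mL. […] MIC was read visually as the lowest concentration inhibiting growth; the modal value of triplicates was recorded.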

Staphylococcus aureus [8] = experiment: Antibacterial activity against methicillin-resistant Staphylococcus aureus NCTC 10442 incubated for 24 hrs by CLSI method; assay type: functional; conditions: NCTC 10442, 24 h; method in brief: as §4
Enterococcus faecalis [9] = experiment: Antibacterial activity against Enterococcus faecalis ATCC 29212 incubated for 24 hrs by CLSI method; assay type: functional; conditions: ATCC 29212, 24 h
Acinetobacter baumannii [10] = experiment: Antimicrobial activity against Acinetobacter baumannii ATCC 19606 incubated for 18 hrs by CLSI method; assay type: functional; conditions: ATCC 19606 = CIP 70.34 = JCM 6841, 18 h; method in brief: as §2
[11] = Cytotoxicity against human HEK293 cells assessed as reduction in cell growth incubated for 20 hrs by resazurin dye-based fluorometric assay
Method in brief: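 HEK293 cells, 5000 per well in DMEM + 10% FBS, exposed to compounds (top 32 μg/mL, 1:2 serial dilution ×8, ≤0.5% DMSO, duplicate) for 20 h at 37 °C, 5% CO2. Resazurin added (2.3 μg/mL final), 3 h further; fluorescence ex 560/em 590 nm. CC50 from sigmoidal dose-response fit against log concentration; tamoxifen standard.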

[12] = Haemolytic activity in sheep erythrocytes at 5 ug/ml incubated for 2 hrs under shaking condition relative to control; assay type: ADME, cell-based, Ovis aries, Erythrocyte; conditions: read-out: Activity; method in brief: as §3
Staphylococcus aureus [13] = experiment: Induction of cytoplasmic membrane depolarization in Staphylococcus aureus ATCC 29213 at 32 ug/ml incubated for 30 mins by diSC35 staining based fluorescence assay relative to control; assay type: functional
Method in brief: (§5)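 Mid-log cells (1.5 McFarland) loaded with 4 µM diSC3(5) in the dark at room temperature: S. aureus in PBS 30 min; E. coli in 5 mM HEPES/20 mM glucose pH 7.2 for 60 min, then 100 mM KCl and 0.5 mM EDTA. Baseline fluorescence (ex 620/em 670 nm) ~8 min, then compound added (final 32 µg/mL S. aureus, 64 µg/mL E. coli), tracked ~30 min.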

Escherichia coli [14] = experiment: Induction of cytoplasmic membrane depolarization in Escherichia coli NCTC 10418 at 64 ug/ml incubated for 30 mins by diSC35 staining based fluorescence assay relative to control; assay type: functional; method in brief: as §5
Staphylococcus aureus [15] = experiment: Induction of plasma membrane permeabilization in Staphylococcus aureus ATCC 29213 at 32 ug/ml measured for 30 mins by propidium iodide staining based fluorescence assay relative to control; assay type: functional
Method in brief: (§6)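 Mid-log cells (1.5 McFarland) with 4 µM propidium iodide, dark, room temperature: S. aureus in PBS 30 min; E. coli in 5 mM HEPES/20 mM glucose pH 7.2 for 60 min, then 100 mM KCl and 0.5 mM EDTA. Fluorescence (ex 544/em 615 nm) read ~8 min baseline, then ~30 min after compound at 32 µg/mL final.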

Escherichia coli [16] = experiment: Induction of plasma membrane permeabilization in Escherichia coli NCTC 10418 at 32 ug/ml measured for 30 mins by propidium iodide staining based fluorescence assay relative to control; assay type: functional; method in brief: as §6
Staphylococcus aureus [17] = experiment: Antimicrobial activity against methicillin-resistant Staphylococcus aureus ATCC 43300 incubated for 18 hrs by CLSI method; assay type: functional; conditions: ATCC 43300, 18 h
Staphylococcus aureus [18] = experiment: Antimicrobial activity against methicillin-resistant Staphylococcus aureus clinical isolate incubated for 18 hrs by CLSI method; assay type: functional
Staphylococcus aureus [19] = experiment: Antimicrobial activity against glycopeptide intermediate susceptible Staphylococcus aureus NRS17 incubated for 18 hrs by CLSI method; assay type: functional; conditions: NRS17, 18 h
Staphylococcus aureus [20] = experiment: Antimicrobial activity against glycopeptide intermediate susceptible/methicillin-resistant Staphylococcus aureus NRS1 incubated for 18 hrs by CLSI method; assay type: functional; conditions: NRS1, 18 h
Staphylococcus aureus [21] = experiment: Antimicrobial activity against methicillin-resistant Staphylococcus aureus clinical isolate with reduced daptomycin susceptibility incubated for 18 hrs by CLSI method; assay type: functional
Staphylococcus aureus [22] = experiment: Antimicrobial activity against vancomycin resistant Staphylococcus aureus NARSA VRS10 incubated for 18 hrs by CLSI method; assay type: functional; conditions: NARSA VRS10, 18 h
Streptococcus pneumoniae [23] = experiment: Antibacterial activity against MDR Streptococcus pneumoniae ATCC 700677 incubated for 18 hrs by CLSI method; assay type: functional; conditions: ATCC 700677, 18 h
Enterococcus faecalis [24] = experiment: Antimicrobial activity against vancomycin-resistant Enterococcus faecalis clinical isolate incubated for 18 hrs by CLSI method; assay type: functional
Staphylococcus aureus [25] = experiment: Bactericidal activity against exponential phase of Staphylococcus aureus ATCC 29213 assessed as reduction in bacterial count at 64 ug/ml measured at <= 30 mins by time-kill kinetics assay relative to control; assay type: functional
Escherichia coli [26] = experiment: Bactericidal activity against exponential phase of Escherichia coli NCTC 10418 assessed as reduction in bacterial count at 64 ug/ml measured at <= 120 mins by time-kill kinetics assay relative to control; assay type: functional
Staphylococcus aureus [27] = experiment: Bactericidal activity against exponential phase of Staphylococcus aureus ATCC 29213 assessed as reduction in bacterial count at 64 ug/ml measured at 2 hrs by time-kill kinetics assay; assay type: functional
Staphylococcus aureus [28] = experiment: Antimicrobial activity against methicillin-resistant Staphylococcus aureus incubated for 24 hrs by broth microdilution method; assay type: functional; method in brief: as §4
Enterococcus faecalis [29] = experiment: Antimicrobial activity against vancomycin-resistant Enterococcus faecalis incubated for 24 hrs by broth microdilution method; assay type: functional
Clostridioides difficile [30] = experiment: Antimicrobial activity against Clostridium difficile incubated for 24 hrs by broth microdilution method; assay type: functional
Acinetobacter baumannii [31] = experiment: Antimicrobial activity against Acinetobacter baumannii incubated for 24 hrs by broth microdilution method; assay type: functional

Structure (SMILES) | MIC (Clostridioides difficile [1]) | MIC (Escherichia coli [2]) | MIC (Klebsiella pneumoniae) | MIC (Clostridioides difficile [3]) | MIC (Pseudomonas aeruginosa) | MIC (Staphylococcus aureus [4]) | MIC (Streptococcus pneumoniae [5]) | hemolysis at 2 h, 50 ug/ml [6] | MIC (Staphylococcus aureus [7]) | MIC (Staphylococcus aureus [8]) | MIC (Enterococcus faecalis [9]) | MIC (Acinetobacter baumannii [10]) | CC50 at 20 h [11] | hemolysis at 2 h, 5 ug/ml [12] | Activity (Staphylococcus aureus [13]) | Activity (Escherichia coli [14]) | Activity (Staphylococcus aureus [15]) | Activity (Escherichia coli [16]) | MIC (Staphylococcus aureus [17]) | MIC (Staphylococcus aureus [18]) | also measured
CC(C)CCOc1ccccc1-c1ccccc1OCc1cn(C[C@@H](CCCCN)NC(=O)CCc2ccccc2)nn1.Cl | 16 µg/mL | 32 µg/mL | 32 µg/mL | 8 µg/mL | 32 µg/mL | 16 µg/mL | 8 µg/mL | 101% | 8 µg/mL | 4 µg/mL | 8 µg/mL | > 32 µg/mL | 4.8 µg/mL | 0.2% | 120 - 180% | 460 - 900% | 600% | 75% |  |  | 
CC(C)CCOc1ccc2ccccc2c1-c1c(OCc2cn(C[C@@H](CCCCN)NC(=O)[C@@H](CCCNC(=N)N)NC(=O)CCc3ccccc3)nn2)ccc2ccccc12.Cl.Cl | 32 µg/mL | 8 µg/mL | 32 µg/mL | 16 µg/mL | 16 µg/mL | 2 µg/mL | 4 µg/mL | 94.2% | 4 µg/mL | 4 µg/mL | 4 µg/mL | 32 µg/mL | 27.4 µg/mL | 1.1% | 120 - 180% | 460 - 900% | 600% | 25 - 40% | 1 to 2 µg/mL | 4 µg/mL | MIC (Staphylococcus aureus [19]): 2 µg/mL; MIC (Staphylococcus aureus [20]): 2 to 4 µg/mL; MIC (Staphylococcus aureus [21]): 2 to 4 µg/mL; MIC (Staphylococcus aureus [22]): 2 µg/mL; MIC (Streptococcus pneumoniae [23]): 1 to 2 µg/mL; MIC (Enterococcus faecalis [24]): 2 µg/mL; Activity (Staphylococcus aureus [25]): >=3 log10CFU/ml; Activity (Escherichia coli [26]): >=3 log10CFU/ml; Activity (Staphylococcus aureus [27]): < 1000 CFU/mL
CC(C)CCOc1ccc2ccccc2c1-c1c(OCC(=O)N[C@H](CCCCN)C(=O)N[C@H](CCCNC(=N)N)Cn2cc(CC3CCCCC3)nn2)ccc2ccccc12.Cl.Cl |  |  |  |  |  |  |  | 78% |  |  |  |  |  |  |  |  |  |  |  |  | MIC (Staphylococcus aureus [28]): 2 µg/mL; MIC (Enterococcus faecalis [29]): 4 µg/mL; MIC (Clostridioides difficile [30]): 4 µg/mL; MIC (Acinetobacter baumannii [31]): 4 µg/mL
CC(C)CCOc1ccccc1-c1ccccc1OCc1cn(C[C@@H](CCCCN)NC(=O)[C@@H](CCCNC(=N)N)n2cc(CC3CCCCC3)nn2)nn1.Cl.Cl | 4 µg/mL | 4 µg/mL | 16 µg/mL | 4 µg/mL | 16 µg/mL | 2 µg/mL | 4 µg/mL | 42.4% | 4 µg/mL | 4 µg/mL | 4 µg/mL | 8 µg/mL | > 32 µg/mL | 1.5% | 120 - 180% | 460 - 900% | 600% | 25 - 40% |  |  | 
CC(C)CCOc1ccc2ccccc2c1-c1c(OCc2cn(C[C@@H](CCCCN)NC(=O)CCc3ccccc3)nn2)ccc2ccccc12.Cl | 32 µg/mL | > 32 µg/mL | > 32 µg/mL | 32 µg/mL | > 32 µg/mL | 4 µg/mL | 16 µg/mL |  | 4 µg/mL | 8 µg/mL | 8 µg/mL | > 32 µg/mL | 3.5 µg/mL |  |  |  |  |  | 2 to 4 µg/mL | 16 µg/mL | MIC (Staphylococcus aureus [19]): 8 µg/mL; MIC (Staphylococcus aureus [20]): 8 to 16 µg/mL; MIC (Staphylococcus aureus [21]): 8 µg/mL; MIC (Staphylococcus aureus [22]): 8 µg/mL; MIC (Streptococcus pneumoniae [23]): 8 µg/mL; MIC (Enterococcus faecalis [24]): 4 µg/mL

— ChEMBL document CHEMBL4390663, “Cationic biaryl 1,2,3-triazolyl peptidomimetic amphiphiles: synthesis, antibacterial evaluation and preliminary mechanism of action studies” (Eur J Med Chem, 2019)
